The text below walks through data of ChEMBL document CHEMBL2375264, “Potent naphthoquinones against antimony-sensitive and -resistant Leishmania parasites: synthesis of novel α- and nor-α-lapachone-based 1,2,3-triazoles by copper-catalyzed azide-alkyne cycloaddition” (Eur J Med Chem, 2013).

Series [1] in a line: Selectivity index, ratio of CC50 for Swiss mouse peritoneal macrophages to IC50 for antimony-resistant Leishmania infantum MCAN/BR/2002/BH400 promastigote. In kind it is functional. The essentials: (§1)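 SI = CC50/IC50. CC50 comes from Swiss mouse peritoneal macrophages, harvested by lavage with cold RPMI-1640 lacking FBS. Cells seeded at 4.0 × 10⁶/mL, allowed to adhere 1 h, then washed free of non-adherent cells. Viability read by MTT (5 mg/mL stock, 4 h).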

Series [2] has as its system Leishmania infantum. The series can be described thus: Antileishmanial activity against antimony-resistant Leishmania infantum MCAN/BR/2002/BH400 promastigote infected in Swiss mouse peritoneal macrophages after 72 hrs. The format is functional, organism-based. Conditions: MCAN/BR/2002/BH400, 72 h. In a few lines:
(§2)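 Promastigotes of Sb(III)-sensitive and -resistant lines (resistant to Sb(III) up to 2700), maintained at 25 °C, pH 7.0, in α-MEM with 10% heat-inactivated FBS, kanamycin, ampicillin, L-glutamine, hemin and biopterin. Drugs dissolved in DMSO, diluted in α-MEM across a concentration range, final DMSO ≤0.2%.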

Series [3] can be described thus: Selectivity index, ratio of CC50 for Swiss mouse peritoneal macrophages to IC50 for antimony-sensitive Leishmania amazonensis MHOM/BR/1989/BA199 promastigote. The format is functional. The essentials:
(§3)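 SI = CC50 / IC50. CC50 is from Swiss mouse peritoneal macrophages, read by MTT after lavage and 1 h adherence. […] Promastigotes grown in α-MEM with 10% heat-inactivated FBS, hemin and biopterin, pH 7.0, 25 °C. DMSO ≤0.2% final. Triplicate.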

The nature of series [4]: Selectivity index, ratio of CC50 for Swiss mouse peritoneal macrophages to IC50 for antimony-resistant Leishmania amazonensis MHOM/BR/1989/BA199 promastigote. In kind it is functional. In a few lines: as §1
For series [5], the system named is Leishmania amazonensis. The series can be described thus: Antileishmanial activity against antimony-resistant Leishmania amazonensis MHOM/BR/1989/BA199 promastigote infected in Swiss mouse peritoneal macrophages after 72 hrs. The format is functional, organism-based. Conditions: MHOM/BR/1989/BA199, 72 h. The essentials: as §2
Series [6] can be described thus: Cytotoxicity against Swiss mouse peritoneal macrophages after 24 hrs by MTT assay. The format is cell-based, Peritoneal macrophage cell. In a few lines:
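Macrophages from peritoneal lavage of Swiss mice with cold FBS-free RPMI-1640. Cells seeded at 4.0 × 10⁶/mL, adhered 1 h, non-adherent cells washed off. Compounds were DMSO stocks diluted in medium over a concentration range, final DMSO ≤0.2%. Viability read by MTT (5 mg/mL solution, 4 h further incubation). CC50 taken as the 50% cytotoxic concentration.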
In general terms: Tetrazolium assays rely on reduction of a dye to a coloured formazan, in cell work by metabolically active cells.

Series [7] relates to Leishmania amazonensis. In words: Antileishmanial activity against antimony-sensitive Leishmania amazonensis MHOM/BR/1989/BA199 promastigote infected in Swiss mouse peritoneal macrophages after 72 hrs. The format is functional, organism-based. To be noted: MHOM/BR/1989/BA199, 72 h. In a few lines: as §2
The nature of series [8]: Selectivity index, ratio of CC50 for Swiss mouse peritoneal macrophages to IC50 for antimony-sensitive Leishmania infantum MCAN/BR/2002/BH400 promastigote. The format is functional. The essentials: as §3
Series [9] deals with Leishmania infantum. In words: Ratio of potassium antimonyl tartrate IC50 to compound IC50 for antimony-sensitive Leishmania infantum MCAN/BR/2002/BH400 promastigote infected in Swiss mouse peritoneal macrophages. In kind it is functional.
For series [10], the system named is Leishmania infantum. The series can be described thus: Antileishmanial activity against antimony-sensitive Leishmania infantum MCAN/BR/2002/BH400 promastigote infected in Swiss mouse peritoneal macrophages after 72 hrs. In kind it is functional, organism-based. To be noted: MCAN/BR/2002/BH400, 72 h. In a few lines:
as §2

The test system of series [11] is Leishmania amazonensis. In words: Ratio of potassium antimonyl tartrate IC50 to compound IC50 for antimony-sensitive Leishmania amazonensis MHOM/BR/1989/BA199 promastigote infected in Swiss mouse peritoneal macrophages. In kind it is functional.

Broadly, the IC50 is the concentration at which inhibition is half-maximal. Low values mean greater potency, high ones weaker potency. A word on the CC50: it is the concentration at which the toxic effect on the cells reaches its halfway point.

On to `O=C1C=C(n2cc(-c3ccccc3)nn2)C(=O)c2ccccc21`, for which the “Ratio CC50/IC50” value in series [1] stood at 0.59; in [3] it was 0.61; in series [4], 1.28; in series [8], 0.47. Also, the IC50 was found to be 17.2 µM in the series with Leishmania infantum [2], 7.94 µM in the series on Leishmania amazonensis [5], 16.7 µM in the series on Leishmania amazonensis [7] and 21.6 µM in the series on Leishmania infantum [10]. The compound also had a CC50 at 24 h in series [6] of 10.2 µM. The “Ratio IC50” value in the series on Leishmania infantum [9] came out at 2; in the series on Leishmania amazonensis [11] it was 2.2.
For the compound `COc1ccc(-c2cn(C3=CC(=O)c4ccccc4C3=O)nn2)cc1`, the “Ratio CC50/IC50” value was found to be 0.9 in [1], 0.49 in series [3], 0.68 in series [4] and 1.06 in series [8]. Further, the IC50 with Leishmania infantum [2] was 18.6 µM; in the series with Leishmania amazonensis [5] it was 24.5 µM; in the series with Leishmania amazonensis [7], 34.3 µM; in the series with Leishmania infantum [10], 15.8 µM. The same compound came in with a CC50 at 24 h in series [6] of 16.8 µM. Besides, the “Ratio IC50” value is 2 in the series with Leishmania infantum [9] and 2.2 in the series on Leishmania amazonensis [11].
Take `O=C1C=C(n2cc(-c3ccc(Br)cc3)nn2)C(=O)c2ccccc21`: the “Ratio CC50/IC50” value amounted to 1.52 in series [1], 0.37 in [3], 0.43 in [4] and 1.24 in series [8]. Moreover, the IC50 worked out at 14.1 µM in the series on Leishmania infantum [2], 50.1 µM in the series with Leishmania amazonensis [5], 57.8 µM in the series on Leishmania amazonensis [7] and 17.2 µM in the series on Leishmania infantum [10]. In series [6], the CC50 at 24 h turned out to be 21.4 µM. The entries for the “Ratio IC50” value in the series with Leishmania infantum [9] and in the series on Leishmania amazonensis [11] were 2 and 2.2, respectively.
Take `Cc1ccc(-c2cn(C3=CC(=O)c4ccccc4C3=O)nn2)cc1`: the “Ratio CC50/IC50” value in [1] is given as 1.12; in [3], 0.71; in [4], 1.1; in [8], 1.72. For the same compound, the IC50 in the series on Leishmania infantum [2] was 13.6 µM; with Leishmania amazonensis [5] it was 13.8 µM; in the series on Leishmania amazonensis [7] it was 21.2 µM; in the series on Leishmania infantum [10], 8.8 µM. The compound further came in with a CC50 at 24 h in series [6] of 15.2 µM. The “Ratio IC50” value in the series on Leishmania infantum [9] was found to be 2; in the series on Leishmania amazonensis [11], 2.2.
With `O=C1C=C(n2cc(CO)nn2)C(=O)c2ccccc21`, the “Ratio CC50/IC50” value is reported as 1.64 in series [1], 0.4 in series [3], 0.45 in [4] and 0.24 in [8]. Further, the IC50 in the series on Leishmania infantum [2] came to 5.8 µM; with Leishmania amazonensis [5] it was 21.3 µM; in the series with Leishmania amazonensis [7], 23.9 µM; in the series on Leishmania infantum [10] it was 39.1 µM. Besides, in [6], the CC50 at 24 h is 9.51 µM. The “Ratio IC50” value was determined as 2 in the series with Leishmania infantum [9] and 2.2 with Leishmania amazonensis [11].
As to `CC1(C)OC2=C(C(=O)C(=O)c3ccccc32)C1n1cc(-c2ccc(F)cc2)nn1` (stereo not given), the “Ratio CC50/IC50” value amounted to 0.72 in series [1], 0.75 in series [3], 0.8 in [4] and 0.81 in series [8]. The IC50 came to 4.9 µM with Leishmania infantum [2], 4.39 µM in the series with Leishmania amazonensis [5], 4.7 µM in the series with Leishmania amazonensis [7] and 4.32 µM in the series with Leishmania infantum [10]. Also, the CC50 at 24 h in series [6] is 3.52 µM. For the same compound, the “Ratio IC50” value in the series with Leishmania infantum [9] was found to be 15.5; in the series with Leishmania amazonensis [11], 23.
On to `CC1(C)OC2=C(C(=O)C(=O)c3ccccc32)C1n1cc(-c2ccc([N+](=O)[O-])cc2)nn1` (stereo not given), for which the “Ratio CC50/IC50” value in series [1] is 1.02; in series [3] it was 0.98; in series [4], 1.35; in series [8], 1.03. In addition, the IC50 in the series on Leishmania infantum [2] stood at 3.28 µM; in the series with Leishmania amazonensis [5], 2.95 µM; in the series with Leishmania amazonensis [7], 3.41 µM; in the series on Leishmania infantum [10], 3.25 µM. This compound had a CC50 at 24 h in series [6] of 3.35 µM. Moreover, the results for the “Ratio IC50” value in the series on Leishmania infantum [9] and in the series with Leishmania amazonensis [11] were 15.5 and 23, respectively.
In the case of `COc1ccc(-c2cn(C3C4=C(OC3(C)C)c3ccccc3C(=O)C4=O)nn2)cc1` (stereo not given), the “Ratio CC50/IC50” value turned out to be 0.81 in [1], 1.13 in [3], 1.75 in [4] and 0.78 in series [8]. Also, the IC50 is 5.39 µM with Leishmania infantum [2], 2.49 µM in the series with Leishmania amazonensis [5], 3.87 µM in the series with Leishmania amazonensis [7] and 5.57 µM in the series with Leishmania infantum [10]. Moreover, in series [6], the midpoint of cytotoxicity, the CC50 at 24 h, lay at 4.36 µM. In addition, the entries for the “Ratio IC50” value in the series with Leishmania infantum [9] and in the series on Leishmania amazonensis [11] were 15.5 and 23, respectively.
On to `Cc1ccc(-c2cn(C3C4=C(OC3(C)C)c3ccccc3C(=O)C4=O)nn2)cc1` (stereo not given), for which the “Ratio CC50/IC50” value was 1.07 in [1], 0.87 in [3], 0.95 in [4] and 0.98 in series [8]. The IC50 is 3.1 µM with Leishmania infantum [2], 3.49 µM in the series with Leishmania amazonensis [5], 3.8 µM in the series with Leishmania amazonensis [7] and 3.38 µM with Leishmania infantum [10]. In addition, in series [6], the midpoint of cytotoxicity, the CC50 at 24 h, lay at 3.31 µM. Further, the entries for the “Ratio IC50” value with Leishmania infantum [9] and in the series with Leishmania amazonensis [11] were 15.5 and 23, respectively.
Turning to `O=C1C=C(n2cc(CN3C(=O)c4ccccc4C3=O)nn2)C(=O)c2ccccc21`, the “Ratio CC50/IC50” value in series [1] turned out to be 0.64; in series [3], 0.11; in series [4], 0.13; in series [8], 0.13. In addition, the IC50 with Leishmania infantum [2] came out at 8.47 µM; in the series on Leishmania amazonensis [5], 40.2 µM; in the series on Leishmania amazonensis [7], 50.6 µM; in the series on Leishmania infantum [10], 42.1 µM. In series [6], the CC50 at 24 h was 5.39 µM. Also, the “Ratio IC50” value with Leishmania infantum [9] is 2; in the series with Leishmania amazonensis [11], 2.2.
